Tested on: Fibroblast
Experiment: Multiplex assay against human fibroblast
Format: toxicity, cell-based
In short: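 Cells stained live at seeding with Hoechst33342, BioTracker Green Microtubule Cytoskeleton Dye, MitoTracker Red and Annexin V Alexa Fluor 680 were imaged on a CQ1 microscope at 37°C and 5% CO2 after compound addition. Their classification by CellPathfinder machine-learning gating ran from Hoechst high-intensity objects versus normal cells, to healthy, pyknosed or fragmented nuclei among normal cells, to mitotic or apoptotic among pyknosed cells. Tubulin, mitochondrial-mass and membrane-permeability phenotypes are per cents of healthy-nucleus cells.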

[1] = 12 h, 1 µM, compound concentration 1 uM, replicate 1
[2] = 12 h, 1 µM, compound concentration 1 uM, replicate 2
[3] = 12 h, 10 µM, compound concentration 10 uM, replicate 1
[4] = 12 h, 10 µM, compound concentration 10 uM, replicate 2
[5] = 24 h, 1 µM, compound concentration 1 uM, replicate 1
[6] = 24 h, 1 µM, compound concentration 1 uM, replicate 2
[7] = 24 h, 10 µM, compound concentration 10 uM, replicate 1
[8] = 24 h, 10 µM, compound concentration 10 uM, replicate 2
[9] = 48 h, 1 µM, compound concentration 1 uM, replicate 1
[10] = 48 h, 1 µM, compound concentration 1 uM, replicate 2
[11] = 48 h, 10 µM, compound concentration 10 uM, replicate 1
[12] = 48 h, 10 µM, compound concentration 10 uM, replicate 2

CNC(=O)Nc1ccc2c(c1)[C@@]1(CC2)OC(=O)N(CC(=O)N(Cc2ccc(F)cc2)[C@@H](C)C(F)(F)F)C1=O [A-486]
Population Apoptotic (%) [1]: 68%
Population Fragmented Nuclei (%) [1]: 21%
Population Healthy Nuclei (%) [1]: 60%
Population Hoechst High Intensity Objects (%) [1]: 9%
Population Membrane Permeable-Phenotype (%) [1]: 31%
Population Mitochondria Different-Phenotype (%) [1]: 4%
Population Mitotic Cells (%) [1]: 31%
Population Normal (%) [1]: 90%
Population Pyknosed Nuclei (%) [1]: 18%
Population Tubulin-Different-Phenotype (%) [1]: 55%
Total Cell Count [1]: 291
Population Apoptotic (%) [2]: 75%
Population Fragmented Nuclei (%) [2]: 57%
Population Healthy Nuclei (%) [2]: 21%
Population Hoechst High Intensity Objects (%) [2]: 34%
Population Membrane Permeable-Phenotype (%) [2]: 41%
Population Mitochondria Different-Phenotype (%) [2]: 8%
Population Mitotic Cells (%) [2]: 25%
Population Normal (%) [2]: 65%
Population Pyknosed Nuclei (%) [2]: 21%
Population Tubulin-Different-Phenotype (%) [2]: 91%
Total Cell Count [2]: 87
Population Apoptotic (%) [3]: 55%
Population Fragmented Nuclei (%) [3]: 24%
Population Healthy Nuclei (%) [3]: 61%
Population Hoechst High Intensity Objects (%) [3]: 14%
Population Membrane Permeable-Phenotype (%) [3]: 7%
Population Mitochondria Different-Phenotype (%) [3]: 5%
Population Mitotic Cells (%) [3]: 45%
Population Normal (%) [3]: 85%
Population Pyknosed Nuclei (%) [3]: 14%
Population Tubulin-Different-Phenotype (%) [3]: 7%
Total Cell Count [3]: 160
Population Apoptotic (%) [4]: 33%
Population Fragmented Nuclei (%) [4]: 57%
Population Healthy Nuclei (%) [4]: 37%
Population Hoechst High Intensity Objects (%) [4]: 29%
Population Membrane Permeable-Phenotype (%) [4]: 15%
Population Mitochondria Different-Phenotype (%) [4]: 10%
Population Mitotic Cells (%) [4]: 66%
Population Normal (%) [4]: 70%
Population Pyknosed Nuclei (%) [4]: 5%
Population Tubulin-Different-Phenotype (%) [4]: 45%
Total Cell Count [4]: 77
Population Apoptotic (%) [5]: 56%
Population Fragmented Nuclei (%) [5]: 23%
Population Healthy Nuclei (%) [5]: 59%
Population Hoechst High Intensity Objects (%) [5]: 14%
Population Membrane Permeable-Phenotype (%) [5]: 17%
Population Mitochondria Different-Phenotype (%) [5]: 6%
Population Mitotic Cells (%) [5]: 43%
Population Normal (%) [5]: 85%
Population Pyknosed Nuclei (%) [5]: 17%
Population Tubulin-Different-Phenotype (%) [5]: 46%
Total Cell Count [5]: 300
Population Apoptotic (%) [6]: 71%
Population Fragmented Nuclei (%) [6]: 63%
Population Healthy Nuclei (%) [6]: 23%
Population Hoechst High Intensity Objects (%) [6]: 33%
Population Membrane Permeable-Phenotype (%) [6]: 50%
Population Mitochondria Different-Phenotype (%) [6]: 16%
Population Mitotic Cells (%) [6]: 28%
Population Normal (%) [6]: 66%
Population Pyknosed Nuclei (%) [6]: 13%
Population Tubulin-Different-Phenotype (%) [6]: 66%
Total Cell Count [6]: 78
Population Apoptotic (%) [7]: 60%
Population Fragmented Nuclei (%) [7]: 30%
Population Healthy Nuclei (%) [7]: 53%
Population Hoechst High Intensity Objects (%) [7]: 14%
Population Membrane Permeable-Phenotype (%) [7]: 12%
Population Mitochondria Different-Phenotype (%) [7]: 1%
Population Mitotic Cells (%) [7]: 39%
Population Normal (%) [7]: 85%
Population Pyknosed Nuclei (%) [7]: 15%
Population Tubulin-Different-Phenotype (%) [7]: 8%
Total Cell Count [7]: 177
Population Apoptotic (%) [8]: 100%
Population Fragmented Nuclei (%) [8]: 56%
Population Healthy Nuclei (%) [8]: 40%
Population Hoechst High Intensity Objects (%) [8]: 38%
Population Membrane Permeable-Phenotype (%) [8]: 25%
Population Mitochondria Different-Phenotype (%) [8]: 0%
Population Mitotic Cells (%) [8]: 0%
Population Normal (%) [8]: 61%
Population Pyknosed Nuclei (%) [8]: 4%
Population Tubulin-Different-Phenotype (%) [8]: 10%
Total Cell Count [8]: 81

CCc1nn(CCCN2CCN(c3cccc(Cl)c3)CC2)c(=O)n1CCOc1ccccc1.Cl [NEFAZODONE HYDROCHLORIDE]
Population Apoptotic (%) [1]: 60%
Population Fragmented Nuclei (%) [1]: 16%
Population Healthy Nuclei (%) [1]: 47%
Population Hoechst High Intensity Objects (%) [1]: 13%
Population Membrane Permeable-Phenotype (%) [1]: 31%
Population Mitochondria Different-Phenotype (%) [1]: 10%
Population Mitotic Cells (%) [1]: 40%
Population Normal (%) [1]: 86%
Population Pyknosed Nuclei (%) [1]: 35%
Population Tubulin-Different-Phenotype (%) [1]: 75%
Total Cell Count [1]: 176
Population Apoptotic (%) [2]: 0%
Population Fragmented Nuclei (%) [2]: 8%
Population Healthy Nuclei (%) [2]: 89%
Population Hoechst High Intensity Objects (%) [2]: 6%
Population Membrane Permeable-Phenotype (%) [2]: 3%
Population Mitochondria Different-Phenotype (%) [2]: 9%
Population Mitotic Cells (%) [2]: 100%
Population Normal (%) [2]: 93%
Population Pyknosed Nuclei (%) [2]: 1%
Population Tubulin-Different-Phenotype (%) [2]: 29%
Total Cell Count [2]: 68
Population Apoptotic (%) [3]: 81%
Population Fragmented Nuclei (%) [3]: 24%
Population Healthy Nuclei (%) [3]: 45%
Population Hoechst High Intensity Objects (%) [3]: 10%
Population Membrane Permeable-Phenotype (%) [3]: 1%
Population Mitochondria Different-Phenotype (%) [3]: 84%
Population Mitotic Cells (%) [3]: 18%
Population Normal (%) [3]: 89%
Population Pyknosed Nuclei (%) [3]: 30%
Population Tubulin-Different-Phenotype (%) [3]: 96%
Total Cell Count [3]: 157
Population Apoptotic (%) [4]: 69%
Population Fragmented Nuclei (%) [4]: 9%
Population Healthy Nuclei (%) [4]: 69%
Population Hoechst High Intensity Objects (%) [4]: 3%
Population Membrane Permeable-Phenotype (%) [4]: 60%
Population Mitochondria Different-Phenotype (%) [4]: 97%
Population Mitotic Cells (%) [4]: 30%
Population Normal (%) [4]: 96%
Population Pyknosed Nuclei (%) [4]: 20%
Population Tubulin-Different-Phenotype (%) [4]: 97%
Total Cell Count [4]: 61
Population Apoptotic (%) [5]: 52%
Population Fragmented Nuclei (%) [5]: 20%
Population Healthy Nuclei (%) [5]: 57%
Population Hoechst High Intensity Objects (%) [5]: 14%
Population Membrane Permeable-Phenotype (%) [5]: 16%
Population Mitochondria Different-Phenotype (%) [5]: 17%
Population Mitotic Cells (%) [5]: 47%
Population Normal (%) [5]: 85%
Population Pyknosed Nuclei (%) [5]: 22%
Population Tubulin-Different-Phenotype (%) [5]: 68%
Total Cell Count [5]: 175
Population Apoptotic (%) [6]: 50%
Population Fragmented Nuclei (%) [6]: 8%
Population Healthy Nuclei (%) [6]: 85%
Population Hoechst High Intensity Objects (%) [6]: 2%
Population Membrane Permeable-Phenotype (%) [6]: 1%
Population Mitochondria Different-Phenotype (%) [6]: 15%
Population Mitotic Cells (%) [6]: 50%
Population Normal (%) [6]: 97%
Population Pyknosed Nuclei (%) [6]: 5%
Population Tubulin-Different-Phenotype (%) [6]: 33%
Total Cell Count [6]: 71
Population Apoptotic (%) [7]: 80%
Population Fragmented Nuclei (%) [7]: 23%
Population Healthy Nuclei (%) [7]: 58%
Population Hoechst High Intensity Objects (%) [7]: 22%
Population Membrane Permeable-Phenotype (%) [7]: 3%
Population Mitochondria Different-Phenotype (%) [7]: 86%
Population Mitotic Cells (%) [7]: 20%
Population Normal (%) [7]: 77%
Population Pyknosed Nuclei (%) [7]: 18%
Population Tubulin-Different-Phenotype (%) [7]: 100%
Total Cell Count [7]: 177
Population Fragmented Nuclei (%) [8]: 22%
Population Healthy Nuclei (%) [8]: 56%
Population Hoechst High Intensity Objects (%) [8]: 1%
Population Membrane Permeable-Phenotype (%) [8]: 80%
Population Mitochondria Different-Phenotype (%) [8]: 100%
Population Normal (%) [8]: 98%
Population Pyknosed Nuclei (%) [8]: 20%
Total Cell Count [8]: 72
Population Apoptotic (%) [9]: 43%
Population Fragmented Nuclei (%) [9]: 30%
Population Healthy Nuclei (%) [9]: 58%
Population Hoechst High Intensity Objects (%) [9]: 19%
Population Membrane Permeable-Phenotype (%) [9]: 19%
Population Mitochondria Different-Phenotype (%) [9]: 5%
Population Mitotic Cells (%) [9]: 56%
Population Normal (%) [9]: 80%
Population Pyknosed Nuclei (%) [9]: 11%
Population Tubulin-Different-Phenotype (%) [9]: 51%
Total Cell Count [9]: 178
Population Apoptotic (%) [10]: 50%
Population Healthy Nuclei (%) [10]: 67%
Population Hoechst High Intensity Objects (%) [10]: 13%
Population Membrane Permeable-Phenotype (%) [10]: 6%
Population Mitochondria Different-Phenotype (%) [10]: 14%
Population Mitotic Cells (%) [10]: 50%
Population Normal (%) [10]: 86%
Population Pyknosed Nuclei (%) [10]: 1%
Population Tubulin-Different-Phenotype (%) [10]: 71%
Total Cell Count [10]: 127
Population Apoptotic (%) [11]: 85%
Population Fragmented Nuclei (%) [11]: 40%
Population Healthy Nuclei (%) [11]: 55%
Population Hoechst High Intensity Objects (%) [11]: 34%
Population Membrane Permeable-Phenotype (%) [11]: 1%
Population Mitochondria Different-Phenotype (%) [11]: 62%
Population Mitotic Cells (%) [11]: 14%
Population Normal (%) [11]: 65%
Population Pyknosed Nuclei (%) [11]: 4%
Population Tubulin-Different-Phenotype (%) [11]: 96%
Total Cell Count [11]: 257
Population Apoptotic (%) [12]: 50%
Population Fragmented Nuclei (%) [12]: 43%
Population Healthy Nuclei (%) [12]: 54%
Population Hoechst High Intensity Objects (%) [12]: 25%
Population Membrane Permeable-Phenotype (%) [12]: 2%
Population Mitochondria Different-Phenotype (%) [12]: 59%
Population Mitotic Cells (%) [12]: 50%
Population Normal (%) [12]: 75%
Population Pyknosed Nuclei (%) [12]: 2%
Population Tubulin-Different-Phenotype (%) [12]: 95%
Total Cell Count [12]: 232
